ERp5 block – inhibitors of human ERp5. AID 651711. hit rate 0.05% among 350,000. Q15084. ERp5 insulin aggregation, absorbance 650 nm, 90 min. inhibition, % at 9.99 µM;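 active = mean replicate inhibition above about 25%, with every replicate also reaching it, limit read from the data, passing the limit was not always enough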
Target sequence (Q15084 whole entry, looked up): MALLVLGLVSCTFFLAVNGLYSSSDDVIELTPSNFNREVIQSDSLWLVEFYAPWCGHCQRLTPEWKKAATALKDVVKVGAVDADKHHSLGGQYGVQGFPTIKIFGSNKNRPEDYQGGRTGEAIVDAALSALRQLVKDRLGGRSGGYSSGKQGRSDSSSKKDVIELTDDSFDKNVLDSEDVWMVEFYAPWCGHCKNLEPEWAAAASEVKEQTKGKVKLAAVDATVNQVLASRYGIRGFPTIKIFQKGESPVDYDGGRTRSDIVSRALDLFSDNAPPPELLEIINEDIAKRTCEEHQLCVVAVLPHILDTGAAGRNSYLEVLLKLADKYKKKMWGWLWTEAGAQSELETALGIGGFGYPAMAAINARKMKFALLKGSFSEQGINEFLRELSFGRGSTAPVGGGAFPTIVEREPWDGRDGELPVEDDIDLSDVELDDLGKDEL
GSIS activator – GLuc luminescence reporter in INS-1E cells, primary screen for activators of glucose-dependent secretion of insulin; activation, % at 16.6 µM; hit rate 0.61% among 370,000; INS-1E GLuc reporter insulin secretion, 2-3 h;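 active = lowest replicate activation of at least 40%, so every replicate reaches that level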;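 also: 0% = median of neutral control wells and 100% = median of IBMX positive control wells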
SIRT5 block – inhibitors of human sirtuin-5 desuccinylase | hit rate 1.1% among 330,000 | inhibition, % at 15 µM | Purified SirT5, succinyl-peptide AMC, trypsin-coupled fluorescence; in the data active = inhibition above about 15%
PDI inh – blocks human protein disulfide isomerase activity; hit rate 0.052% among 350,000; PDI insulin aggregation turbidity, A650, 90 min; inhibition, % at 10 µM;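 active = mean inhibition across replicates of 30% or more, whatever share of single replicates reach that level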
S100A4 inh HTS – inhibitors of human S100A4 binding to myosin IIA peptide | S100A4/TAMRA-MyoIIA peptide fluorescence polarization | inhibition, % at 10.7 µM | hit rate 0.14% among 360,000 | AID 652163;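 active = mean inhibition of at least 70% across replicates, with every replicate also reaching that level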
Target sequence (P26447 whole entry, looked up): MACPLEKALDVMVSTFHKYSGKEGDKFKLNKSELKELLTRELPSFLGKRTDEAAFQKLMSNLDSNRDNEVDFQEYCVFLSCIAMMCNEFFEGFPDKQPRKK
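Test system: S100A4 monomer protein; Medium: HEPES pH 7.2 with CaCl2, KCl, NaCl, DTT, Triton; Probe or stimulus: TAMRA-labelled myosin IIA heavy-chain peptide probe, 5 nM; Doses: one dose per compound; Times: polarization read 5 min after assay mix addition, stable 5–60 min; Benchmarks: neutral control DMSO, positive control TFP.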
Active calls of the source: *. Hits are enriched below; roughly 1.5% of the tested compounds scored in any of these assays.

For COc1cccc(NC(=O)N(C)C[C@H]2Oc3cc(/C=C/c4ccccc4)ccc3S(=O)(=O)N([C@@H](C)CO)C[C@@H]2C)c1 the results were ERp5 block 2.4, GSIS activator -11.9, SIRT5 block -0.9 and S100A4 inh HTS -4.3.
`CCCc1c(C)c2ccc(OCC(C)=O)cc2oc1=O` gave GSIS activator 51.5* and PDI inh -1.4.
Cc1ccc(S(=O)(=O)N[C@H]2CC[C@@H](CCn3cc(C4(O)CCCC4)nn3)O[C@H]2CO)cc1 was read as ERp5 block 1.8, GSIS activator 1.5, SIRT5 block -2.5 and S100A4 inh HTS 5.9.
For CCCCOC(=O)c1sc2nc(N3CCOCC3)c3c(c2c1N)CC(C)(C)OC3 the results were ERp5 block 6.6, GSIS activator -14.6, SIRT5 block 24.0*, PDI inh 8.3 and S100A4 inh HTS 4.9.
COc1ccc(S(=O)(=O)N2CC[C@@H]3[C@H](CO)Nc4ccc(-c5ccccc5F)cc4[C@@H]32)cc1 was read as GSIS activator 12.5.
C[C@@H]1CCCCO[C@@H](CN(C)Cc2ccc(C(=O)O)cc2)[C@H](C)CN([C@H](C)CO)C(=O)c2cc(NC(=O)CCCN(C)C)ccc2O1 was read as ERp5 block -0.4, GSIS activator 25.3, SIRT5 block -5.5 and S100A4 inh HTS 130.5*.
For O=C(Nc1ccc2c(c1)[C@H]1C[C@H](CC(=O)N3CCCCC3)O[C@@H](CO)[C@H]1O2)Nc1ccccc1F the results were ERp5 block -0.4, GSIS activator -12.1, SIRT5 block -4.7 and S100A4 inh HTS 12.9.
For CCOC(=O)c1ccccc1NC(=O)COc1ccccc1 the results were PDI inh -6.8.
Screening CC[C@H](C)Cc1cn([C@@H](CCCCN)C(=O)NCCCCCCCCCCC(=O)N2CCNCC2)nn1 returned ERp5 block 5.5, GSIS activator 40.5*, PDI inh -7.5 and S100A4 inh HTS -7.0.
Screening CCS(=O)(=O)Nc1ccc2c(c1)C(=O)N(C)[C@H]1CC[C@@H](CC(=O)OC)O[C@@H]1CO2 returned ERp5 block 2.6, GSIS activator -0.6, SIRT5 block -1.4 and S100A4 inh HTS 0.5.
For CO[C@H]1CN(C)C(=O)c2cc(NC(=O)Nc3cc(Cl)cc(Cl)c3)ccc2OC[C@@H](C)NC[C@H]1C the results were GSIS activator -1.1 and SIRT5 block 103.0*.
COc1ccc(OC)c(NC(=O)CSc2n[nH]c(-c3cccnc3)n2)c1 was read as ERp5 block 0.0, GSIS activator 3.4, SIRT5 block 16.6*, PDI inh -7.7 and S100A4 inh HTS 0.2.
For COc1ccc(C(=O)C2CCCN(Cc3cccn3-c3nccs3)C2)cc1F (stereo not drawn) the results were ERp5 block -7.3, GSIS activator 13.9, SIRT5 block -0.4, PDI inh 3.1 and S100A4 inh HTS -2.6.
For CSc1nc(NC(C)(C)C)nc(N2CCOCC2)n1 the results were PDI inh -0.3.
CC(C)Oc1cccc(C(=O)C2CCCN(C(=O)CCc3cnn(C)c3)C2)c1 (stereo not drawn) was read as ERp5 block -13.5, GSIS activator 54.7*, SIRT5 block -4.1, PDI inh -4.1 and S100A4 inh HTS 1.6.
COc1ccc(CSc2ncn[nH]2)cc1[N+](=O)[O-] was read as GSIS activator 61.5* and PDI inh 5.9.
Screening CCc1nc2n[nH]c(N)c2c2c1CCCC2 returned GSIS activator 120.7* and PDI inh -9.6.
`C[C@@H]1CN([C@@H](C)CO)C(=O)Cc2cc(NC(=O)Nc3cccc4ccccc34)ccc2O[C@H]1CN(C)C(=O)Nc1ccc(F)cc1` gave ERp5 block -1.6, GSIS activator -1.0, SIRT5 block 4.0 and S100A4 inh HTS -8.5.
Screening COc1ccccc1-c1cn(CC[C@@H]2CC[C@@H](NC(=O)C3CC3)[C@H](CO)O2)nn1 returned ERp5 block 0.0, GSIS activator -1.6, SIRT5 block 6.9 and S100A4 inh HTS -21.4.
`C[C@@H]1CN([C@@H](C)CO)C(=O)c2cc(NS(=O)(=O)c3ccc(Cl)cc3)ccc2O[C@@H](C)CCCCO[C@@H]1CN(C)Cc1ccc(C(=O)O)cc1` gave ERp5 block 1.7, GSIS activator 11.2, SIRT5 block 4.5 and S100A4 inh HTS -5.1.
Screening C[C@@H]1CN([C@H](C)CO)C(=O)c2cccc(NC(=O)NC3CCCCC3)c2O[C@@H]1CN(C)CC1CC1 returned ERp5 block 2.8, GSIS activator 1.1, SIRT5 block 5.8 and S100A4 inh HTS -1.2.
Screening CCN(CC(=O)Nc1c(F)cccc1F)C(=O)c1ccc2c(c1)NC(=O)C(C)S2 (stereo not drawn) returned ERp5 block 2.5, GSIS activator 10.1, SIRT5 block 27.4*, PDI inh 18.4 and S100A4 inh HTS -2.5.
Screening C[C@@H]1CN([C@H](C)CO)S(=O)(=O)c2ccc(C#Cc3cccc(F)c3)cc2O[C@@H]1CN(C)CC1CC1 returned ERp5 block -9.7, GSIS activator 1.7, SIRT5 block 15.2* and S100A4 inh HTS 8.7.
Screening O=C1NN(c2ccccc2)C(=O)/C1=C\c1ccc(-c2cc([N+](=O)[O-])ccc2O)o1 returned ERp5 block 5.7, GSIS activator -11.1, SIRT5 block 17.7*, PDI inh -0.8 and S100A4 inh HTS -5.5.
O=C(C1COc2ccccc2O1)N1CCN(c2ccccc2O)CC1 (stereo not drawn) was read as ERp5 block -4.1, GSIS activator 4.6, SIRT5 block 17.3*, PDI inh 12.4 and S100A4 inh HTS 8.8.
`CCOc1ccc(Nc2oc(-c3ccco3)nc2C#N)cc1` gave PDI inh -1.0.
For CC1(C)CC(NC(=O)C2CCC(=O)N(C3CC3)C2)CC(C)(C)C1 (stereo not drawn) the results were ERp5 block 6.7, GSIS activator -10.6, SIRT5 block 36.1*, PDI inh -2.5 and S100A4 inh HTS 1.5.
`C[C@@H]1CCCCO[C@H](CN(C)S(=O)(=O)c2ccc(F)cc2)[C@@H](C)CN([C@H](C)CO)C(=O)c2cc(NC(=O)CCCN(C)C)ccc2O1` gave ERp5 block -0.4, GSIS activator 0.3, SIRT5 block 2.8 and S100A4 inh HTS 4.2.
CCOC(=O)c1c(C)n(CC(O)CN(CC)CC)c2cc(Br)c(OC)cc12 (stereo not drawn) was read as ERp5 block 8.4, GSIS activator 68.4*, SIRT5 block -3.7, PDI inh -6.3 and S100A4 inh HTS 2.1.
Screening S=c1nccc(-c2cccs2)[nH]1 returned ERp5 block -1.5, GSIS activator -0.7, SIRT5 block 15.2*, PDI inh 0.2 and S100A4 inh HTS -1.1.
Cn1c(=O)n(CCc2ccccc2)c2ccccc21 was read as ERp5 block 4.0, GSIS activator 14.9, SIRT5 block 5.6, PDI inh 1.4 and S100A4 inh HTS -4.8.
`Cc1ccc(N=C2NC(=O)/C(=C/c3cn(C)c4ccccc34)S2)cc1C` gave ERp5 block 2.1, GSIS activator -10.7, SIRT5 block 26.2*, PDI inh 4.6 and S100A4 inh HTS -3.4.
`O=C(N[C@@H]1CC[C@@H](CCNS(=O)(=O)c2ccc(F)cc2)O[C@H]1CO)C1CCC1` gave ERp5 block -2.4, GSIS activator -6.0, SIRT5 block 0.1 and S100A4 inh HTS -2.3.
Screening C=CCOc1ccc(C=NNc2ccc(S(=O)(=O)Nc3ccccc3C(=O)O)cc2[N+](=O)[O-])cc1OC returned ERp5 block 1.2, GSIS activator -7.9, SIRT5 block -6.7, PDI inh 27.7 and S100A4 inh HTS 2.8.
Screening O=C(O)c1ccc2nc(-c3ccco3)c(-c3ccco3)nc2c1 returned ERp5 block -0.1, GSIS activator -0.7, SIRT5 block 21.9*, PDI inh 0.6 and S100A4 inh HTS -0.9.
For CC[C@]12c3[nH]c4ccccc4c3CCN1C(=O)C(CC(=O)NCCC1=CCCCC1)C[C@@H]2C(=O)N1CCN(C(=O)C2CC2)CC1 (stereo partly drawn) the results were ERp5 block 1.0, SIRT5 block 3.5, PDI inh -6.2 and S100A4 inh HTS -0.4.

Bioassay records as filed in PubChem.
